Laboratory results reported in ChEMBL document CHEMBL1123844, “Synthesis of new antiinflammatory steroidal 20-carboxamides: (20R)- and (20S)-21-(N-substituted amino)-11 beta,17,20-trihydroxy-3,21-dioxo-1,4- pregnadiene” (J Med Chem, 1987).

Experiments:
Rattus norvegicus [1] = species: Rattus norvegicus; assay: Compound was evaluated for antiinflammatory activity in granuloma bioassay and measured as plasma corticosterone weight; assay type: functional, organism-based
Method in brief: (§1)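 Male Sprague–Dawley rats (100–200 g), acclimated 1 week under controlled lighting. Each rat got one cotton pellet (35 ± 1 mg) loaded with 2 mg steroid in acetone and one vehicle pellet; controls got two vehicle pellets. Rats were killed 7 days later. Readouts: thymus and adrenal weights, initial/final body weight, plasma corticosterone by 3H radioimmunoassay of cardiac blood. Mean ± SEM, n=6, Student's t test.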

Rattus norvegicus [2] = species: Rattus norvegicus; assay: Compound was evaluated for antiinflammatory activity in granuloma bioassay and measured as body weight gain; assay type: functional; method in brief: as §1
Rattus norvegicus [3] = assay: Tested for topical antiinflammatory activity in the croton oil ear edema assay; assay type: functional; parameters: concentration or dose not given beside the values
Method in brief: (§2)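 Male Sprague–Dawley rats (100–200 g), acclimated 1 week. Baseline ear thickness was measured. Steroid at 0.75 mg/ear went to both ears, then 30 min later 50 μL 5% croton oil in acetone. Thickness was remeasured at 5 h. Mean change ± SEM, n=5; % inhibition vs vehicle controls, Student's t test.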

Rattus norvegicus [4] = assay: Tested for topical antiinflammatory activity in the croton oil ear edema assay and was expressed as mean change in ear thickness of rats; assay type: functional; method in brief: as §2
Rattus norvegicus [5] = species: Rattus norvegicus; assay: Tested for inhibition of formation of granulation tissue around the cotton pellet untreated with steroid and expressed as net dry weight; assay type: functional
Method in brief: (§3)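 Male Sprague–Dawley rats (100–200 g). Before implantation, the right cotton pellet (35 ± 1 mg) received 2 mg steroid in acetone and the left pellet vehicle only; controls had two vehicle pellets. After 7 days, pellets with granulation tissue were dried at 60 °C for 48 h and weighed. Net dry weight, mean ± SEM, n=6; % inhibition vs vehicle group.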

Rattus norvegicus [6] = species: Rattus norvegicus; assay: Tested for inhibition of formation of granulation tissue around the cotton pellet treated with steroid; assay type: functional; parameters: concentration or dose not given beside the values; method in brief: as §3
Rattus norvegicus [7] = species: Rattus norvegicus; assay: Tested for inhibition of formation of granulation tissue around the cotton pellet untreated with steroid; assay type: functional; parameters: concentration or dose not given beside the values; method in brief: as §3
Rattus norvegicus [8] = species: Rattus norvegicus; assay: Tested for inhibition of formation of granulation tissue around the cotton pellet treated with steroid and expressed as net dry weight; assay type: functional; method in brief: as §3
Rattus norvegicus [9] = species: Rattus norvegicus; assay: Evaluated for antiinflammatory activity in granuloma bioassay and expressed as relative thymus weight; assay type: functional; method in brief: as §1
[10] = Octanol- water partition coefficient was determined.
Rattus norvegicus [11] = species: Rattus norvegicus; assay: Evaluated for antiinflammatory activity in granuloma bioassay and expressed as relative adrenal weight; assay type: functional; method in brief: as §1

Compound | Plasma corticosterone (Rattus norvegicus [1]) | Body weight gain (Rattus norvegicus [2]) | Inhibition (Rattus norvegicus [3]) | Mean change (Rattus norvegicus [4]) | Net dry weight (Rattus norvegicus [5]) | Inhibition (Rattus norvegicus [6]) | Inhibition (Rattus norvegicus [7]) | Net dry weight (Rattus norvegicus [8]) | Relative thymus weight (Rattus norvegicus [9]) | Partition coefficient [10] | Relative adrenal weight (Rattus norvegicus [11])
CCNC(=O)[C@H](O)[C@@]1(O)CC[C@H]2[C@@H]3CCC4=CC(=O)C=C[C@]4(C)[C@H]3[C@@H](O)C[C@@]21C | 280 ng/mL | 45.7 g | 34.6% | 0.302 mm | 58.1 mg | 53.3% | 26.7% | 36.4 mg |  |  | 
C[C@]12C=CC(=O)C=C1CC[C@@H]1[C@@H]2[C@@H](O)C[C@@]2(C)[C@H]1CC[C@]2(O)[C@H](O)C(=O)NCc1ccccc1 | 298 ng/mL | 55.7 g | 21.9% | 0.361 mm | 75.2 mg | 20.9% | 5.2% | 61.6 mg | 264.2 mg 100g-1 | 30 | 11.8 mg 100g-1
CCNC(=O)[C@@H](O)[C@@]1(O)CC[C@H]2[C@@H]3CCC4=CC(=O)C=C[C@]4(C)[C@H]3[C@@H](O)C[C@@]21C | 288 ng/mL | 54.7 g | 33.8% | 0.305 mm | 83.1 mg | 23.1% | -4.9% | 59.9 mg |  |  | 
C[C@]12C=CC(=O)C=C1CC[C@@H]1[C@@H]2[C@@H](O)C[C@@]2(C)[C@H]1CC[C@]2(O)C(=O)CO [PREDNISOLONE] | 130 ng/mL | 55 g | 68.6% | 0.145 mm | 58.2 mg | 60.6% | 26.6% | 30.7 mg | 110.2 mg 100g-1 | 30 | 12.1 mg 100g-1
CNC(=O)[C@@H](O)[C@@]1(O)CC[C@H]2[C@@H]3CCC4=CC(=O)C=C[C@]4(C)[C@H]3[C@@H](O)C[C@@]21C | 291 ng/mL | 55 g | 24.5% | 0.349 mm | 82.8 mg | 21.1% | -4.5% | 61.6 mg | 247 mg 100g-1 | 8.6 | 16.7 mg 100g-1
CCCNC(=O)[C@H](O)[C@@]1(O)CC[C@H]2[C@@H]3CCC4=CC(=O)C=C[C@]4(C)[C@H]3[C@@H](O)C[C@@]21C | 236 ng/mL | 30.2 g | 31.9% | 0.311 mm | 46.6 mg | 69.3% | 41.2% | 23.9 mg | 88.5 mg 100g-1 | 26.7 | 13.1 mg 100g-1
C[C@]12C=CC(=O)C=C1CC[C@@H]1[C@@H]2[C@@H](O)C[C@@]2(C)[C@H]1CC[C@]2(O)[C@@H](O)C(=O)NCc1ccccc1 | 101 ng/mL | 42 g | 42.6% | 0.265 mm | 48.4 mg | 69.3% | 38.9% | 24 mg | 167.1 mg 100g-1 | 32.5 | 12.4 mg 100g-1
CNC(=O)[C@H](O)[C@@]1(O)CC[C@H]2[C@@H]3CCC4=CC(=O)C=C[C@]4(C)[C@H]3[C@@H](O)C[C@@]21C | 321 ng/mL | 46 g | 33.5% | 0.307 mm | 40.8 mg | 75.5% | 48.6% | 18.9 mg | 116.4 mg 100g-1 | 10 | 14 mg 100g-1
CCCNC(=O)[C@@H](O)[C@@]1(O)CC[C@H]2[C@@H]3CCC4=CC(=O)C=C[C@]4(C)[C@H]3[C@@H](O)C[C@@]21C | 164 ng/mL | 56.7 g | 23.6% | 0.353 mm | 48.3 mg | 57.1% | 39.1% | 33.4 mg | 161.7 mg 100g-1 | 16.3 | 14 mg 100g-1
